Screening results as filed in PubChem BioAssay.
GASC-1 inh – human JMJD2C demethylase inhibition; GST-JMJD2C(1-420) H3K9me3 demethylation, DELFIA europium; inhibition, % at 2.35 µM; 330,000 tested, 0.069% active;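 active = more than half of a compound's replicate wells show inhibition beyond 50%, single wells judged on their own value; inconclusive = some, but no more than half, of replicates pass 50% inhibition; inactive = no replicate passes 50% inhibition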;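 also: signal counts dimethyl H3K9 product captured on neutravidin plate; 0% = median of DMSO wells and 100% = 0.3 times that DMSO median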
TDP2 inh – TDP2 (human) inhibition, absorbance primary screen; O95551; recombinant TDP2, T5PNP hydrolysis, p-nitrophenol absorbance 415 nm; inhibition, % at 12.8 µM; 370,000 tested, 0.34% active; AID 720702;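 active = inhibition above the mean of all tested compounds plus 3 SD, set per campaign, cut at about 25% in these data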;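 also: 0% = DMSO with enzyme and 100% = buffer with substrate but no TDP2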
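Read-out basis: percent inhibition. System: recombinant human TDP2. Buffer or medium: Mg2+-containing Tris-HCl buffer, pH 7.5. Repeats: single replicate. Timing: reaction 2 h, 37 °C. Benchmarks: high control without enzyme, low control DMSO plus TDP2. Probe or stimulus: 5 mM T5PNP. Doses: 12.8 µM only. Measured by: epi absorbance of p-nitrophenol freed from T5PNP by hydrolysis.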
Apaf-1 inh – human Apaf-1 inhibition; O14727; reconstituted apoptosome caspase-3 activity, DEVD-Rh110 fluorescence; inhibition, % at 20 µM; 330,000 tested, 0.71% active; active = inhibition of at least 40% at 20 µM;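 also: plate controls were DMSO wells for no effect and DEVD-CHO caspase inhibitor wells for full effect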
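Medium: Hepes buffer, pH 7.5 / System: biochemical Apaf-1 apoptosome reconstitution / Measured by: Rh110 fluorescence, excitation 480 nm, emission 540 nm / Times: compound with Apaf-1, dATP, procaspase-3 30 min, then 50 min reaction, room temperature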
SUMO HTRF inh – blocks human SUMOylation mediated by UBC9 | HTRF SUMOylation assay, SAE1/SAE2 + UBC9, in vitro | inhibition, % at 35 µM | 290,000 tested, 0.36% active; in the data active = inhibition above about 50%, passing the limit was not always enough; inconclusive = no clear call, values can overlap the other calls
GSTO1 inh – GSTO1 inhibition, counter-screen for RBBP9 inhibitors; inhibition, % at 5.96 µM; 300,000 tested, 1.1% active; P78417; recombinant GSTO1, activity-based probe fluorescence polarization;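 active = inhibition above the campaign mean inhibition plus 3 SD, cut at about 35% in these data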;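 also: 0% = GSTO1-1 with DMSO and 100% = wells lacking GSTO1-1 enzyme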
PAD4 FP inh – blocks human protein arginine deiminase 4. recombinant PAD4, RCA probe fluorescence polarization. Q9UM07. inhibition, % at 6.36 µM. 330,000 tested, 0.41% active;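 active = percent inhibition above a cutoff equal to the mean of all tested compounds plus 3 SD, cut at about 15% in these data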;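 also: 0% = PAD4 with RCA probe and DMSO and 100% = probe without PAD4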
Apaf-1 inh conf2 – confirmation of Apaf-1 inhibitors | shares compounds with Apaf-1 inh | reconstituted apoptosome, caspase-3 DEVD-Rh110 fluorescence | inhibition, % at 20 µM | 1,800 tested, 25% active;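 active = mean inhibition of at least 40% at 20 µM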;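 also: plate controls were DMSO wells for no effect and DEVD-CHO caspase inhibitor control wells for full effect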
Rh110 interf inh – counter-screen for Apaf-1 inhibitors: fluorescence interference; shares compounds with Apaf-1 inh; Rh110 fluorescence interference, quenched caspase reaction; activation (fluorescence interference), % at 20 µM; 1,800 tested, under 10 active;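 active = signal rise of 40% or more at 20 µM, treated as a fluorescence artifact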
Apaf1 inh interf – shows fluorescence interference in the Apaf-1 inhibitor assay format; shares compounds with Apaf-1 inh; fluorescence interference counterscreen, Apaf-1 assay format; IC50, µM; 460 tested, under 10 active; AID 588538; call rule not given here
Starred values were filed as active, the others as inactive; ? = inconclusive; nt = no result given. An excerpt weighted towards active compounds, which were near 1.6% of everything screened.

SMILES | GASC-1 inh | TDP2 inh | Apaf-1 inh | SUMO HTRF inh | GSTO1 inh | PAD4 FP inh | Apaf-1 inh conf2 | Rh110 interf inh | others
O=C1CCN(Cc2ccccc2)C=C1c1ccc(Cl)cc1 | nt | 8 | 47* | nt | nt | -1 | 5 | 4
CCN(CC)c1nc(N)c2c(N)nc(OC)cc2c1C#N | -4 | 14 | 46* | nt | 32 | -10 | 4 | 1
CCOc1ccc(N=CC2=C(O)CC(C)(C)CC2=O)cc1 | -2 | 6 | -6 | 12 | 10 | 4 | nt | nt
CCOc1cc2c(C#N)c(N3CCCCC3)nc(N)c2c(N)n1 | -16 | -1 | 97* | 96 | -5 | -10 | 37 | 0
CCC1C(=O)N=C(SCC(=O)Nc2cccc3ccccc23)NC1=O (stereo not drawn) | -7 | 3 | -19 | -7 | 5 | 11 | nt | nt
COCc1cc(=O)n2[nH]c(-c3ccco3)cc2n1 | -6 | 6 | -5 | 21 | 17 | -5 | nt | nt
CN(C)CCCNC(=O)C[C@H]1C[C@H](C(=O)N2CCCCC2)[C@@]2(CCc3ccccc3)c3[nH]c4cc(-c5ccco5)ccc4c3CCN2C1=O | nt | 6 | 72* | nt | nt | -4 | 28 | 11
CCOc1ccc(-c2cc(C(=O)NCCCn3ccnc3)c3cc(Br)ccc3n2)cc1 | -3 | 5 | 42* | 4 | -10 | -4 | -1 | 9
COC(=O)[C@]12C[C@H](CC(=O)N3CCCC3)C(=O)N(Cc3ccc(Cl)cc3Cl)C1=C[C@H](C(C)(C)C)O[C@@H]2C | nt | -1 | nt | nt | nt | nt | nt | nt
CCCCOCCCNS(=O)(=O)c1ccccc1 | 15 | 7 | 0 | 27 | 5 | 1 | nt | nt
CN(C)CCCNC(=O)CC1C[C@H](C(=O)N2CCCCC2)[C@@]2(CCc3ccccc3)c3[nH]c4ccccc4c3CCN2C1=O (stereo partly drawn) | 5 | -8 | 46* | nt | nt | 2 | 11 | 0
CC(C)CNc1cccc2c1S(=O)(=O)N(Cc1cn(Cc3cccc(C(F)(F)F)c3)nn1)Cc1ccccc1O2 | nt | -8 | nt | nt | nt | nt | nt | nt
CN1/C(=C\C(=O)COC(=O)c2ccc([N+](=O)[O-])o2)C(C)(C)c2ccccc21 | 9 | 19 | 56* | 4 | 8 | -15 | 6 | 0
OC(CNC1CCCc2ccccc21)COc1ccc2ccccc2c1 (stereo not drawn) | 13 | 5 | 47* | -6 | 13 | -7 | 15 | 14
CCOC(=O)C1CCN(c2nc(C)cc(C)c2C#N)CC1 | 3 | 6 | 0 | 1 | 6 | 3 | nt | nt
Cc1cc(C)nc(-n2nc(C)cc2NC(=O)CN2CCc3ccccc3C2)n1 | 11 | -7 | 54* | 2 | 9 | -1 | 15 | -2
Cc1ccc(NC(=O)CN2C(=O)S/C(=C/c3ccc(-c4cc(C(=O)O)ccc4C)o3)C2=O)cc1C | -17 | 1 | 42* | 84* | -4 | -7 | 38 | 10
CCOc1ccc2nc(NC(=O)CN3CCN(c4ccccn4)CC3)sc2c1 | 3 | -4 | 11 | -4 | -4 | 4 | nt | nt
CCCCCc1cc(=O)oc2c(C(CCN3CCCCC3)c3ccc4c(c3)OCO4)c(OC)cc(OC)c12 (stereo not drawn) | 0 | -4 | 66* | -7 | 2 | -1 | 39 | 18
CCCCCCc1cc2cc(-c3nnc(-c4ccccc4O)o3)c(=O)oc2cc1O | 43 | -8 | -140 | 29 | 2 | -1 | nt | nt
C[C@H](O)[C@@H]1CN2CCc3ccc(N4CCOCC4)cc3[C@@H]2C[C@@H]1N(C)C(=O)c1ccco1 | nt | -10 | nt | nt | nt | nt | nt | nt
CCc1ccc(N2C(=O)C(Cl)=C(Nc3ccc(C(=O)N4CCCC4)cc3)C2=O)cc1 | 5 | nt | 41* | nt | nt | 5 | 7 | 10
O=C(CCc1ccc(S(=O)(=O)NCCc2ccccc2)cc1)NCc1ccc2c(c1)OCO2 | 2 | -4 | 17 | 3 | 5 | 0 | nt | nt
CCCCOCCCNC(=O)C[C@@H]1C(=O)N2CCCC3=C2[C@@]1(C(=O)OC)CCCC3 | nt | -3 | nt | nt | nt | nt | nt | nt
CCc1ccc(NC2=CC(=O)C(=O)c3ccccc32)cc1 | nt | 24 | 92* | nt | nt | nt | 86* | 6 | Apaf1 inh interf=>100
SMILES | GASC-1 inh | TDP2 inh | Apaf-1 inh | SUMO HTRF inh | GSTO1 inh | PAD4 FP inh | Apaf-1 inh conf2 | Rh110 interf inh | others
Cc1ccc(C(=O)Nc2ccccn2)cc1S(=O)(=O)N1CCOCC1 | 6 | 17 | 43* | nt | 3 | -2 | 33 | 3
COc1ccc(-c2sc3cc4c(cc3c2-c2ccc(OCCN3CCCCC3)cc2)OCO4)cc1 | nt | nt | 59* | nt | nt | -4 | 6 | 9
c1ccc(-c2c[nH]c3ccc(OCCN4CCOCC4)c(-c4ccccc4)c23)cc1 | nt | -6 | nt | nt | nt | nt | nt | nt
Cc1cc(OC(C)CCN2CCC(C(O)(c3ccccc3)c3ccccc3)CC2)ccc1Br (stereo not drawn) | nt | 0 | nt | nt | nt | nt | nt | nt
O=C1Cc2ccccc2C(=O)N1Cc1ccccc1 | 5 | -5 | 52* | 33 | 5 | -19 | 76* | 8 | Apaf1 inh interf=>100
[O-][n+]1cccc2c(Br)cc(Br)c(O)c21 | -9 | 3 | 73* | -1 | 46* | 1 | 18 | -1
O=C(COC(=O)COc1ccc2ccccc2c1)NC1CCCc2ccccc21 (stereo not drawn) | 0 | 1 | 7 | -17 | 0 | -4 | nt | nt
CC(C)C1N=C(NC(=O)OCc2ccccc2)NC1=O (stereo not drawn) (tested in a mixture with another compound) | nt | -3 | nt | nt | nt | nt | nt | nt
NC1=NC(=O)/C(=C/c2cccc(F)c2)S1 | -9 | 13 | 5 | 6 | -5 | -1 | nt | nt
N#C[C@@H]1N[C@H](CO)[C@@H]1c1ccccc1 | nt | 3 | nt | nt | nt | nt | nt | nt
COc1ccc(C(CCN2CCOCC2)c2c(OC)cc(OC)c3c(-c4ccccc4)cc(=O)oc23)cc1 (stereo not drawn) | nt | 1 | 53* | nt | nt | -4 | 2 | 7
COc1ccc(C(CCN2CCCC(C)C2)c2c(OC)cc(OC)c3c(-c4ccccc4)cc(=O)oc23)cc1 (stereo not drawn) | 0 | -12 | 54* | 13 | 8 | 1 | 26 | 1
CCCC(=O)Nc1c2c(nc3ccccc13)N(c1ccccc1)CC2 | -1 | nt | -3 | 36 | -12 | -6 | nt | nt
